Where a chain is given by its changes, count along the chain named.
How the values were obtained:
hGlyT2^W215F = target: T1, hGlyT2^W215F (Homo sapiens, UniProt Q9Y345, W215F); format: cell-based
T1 sequence (Q9Y345 1-797 W215F): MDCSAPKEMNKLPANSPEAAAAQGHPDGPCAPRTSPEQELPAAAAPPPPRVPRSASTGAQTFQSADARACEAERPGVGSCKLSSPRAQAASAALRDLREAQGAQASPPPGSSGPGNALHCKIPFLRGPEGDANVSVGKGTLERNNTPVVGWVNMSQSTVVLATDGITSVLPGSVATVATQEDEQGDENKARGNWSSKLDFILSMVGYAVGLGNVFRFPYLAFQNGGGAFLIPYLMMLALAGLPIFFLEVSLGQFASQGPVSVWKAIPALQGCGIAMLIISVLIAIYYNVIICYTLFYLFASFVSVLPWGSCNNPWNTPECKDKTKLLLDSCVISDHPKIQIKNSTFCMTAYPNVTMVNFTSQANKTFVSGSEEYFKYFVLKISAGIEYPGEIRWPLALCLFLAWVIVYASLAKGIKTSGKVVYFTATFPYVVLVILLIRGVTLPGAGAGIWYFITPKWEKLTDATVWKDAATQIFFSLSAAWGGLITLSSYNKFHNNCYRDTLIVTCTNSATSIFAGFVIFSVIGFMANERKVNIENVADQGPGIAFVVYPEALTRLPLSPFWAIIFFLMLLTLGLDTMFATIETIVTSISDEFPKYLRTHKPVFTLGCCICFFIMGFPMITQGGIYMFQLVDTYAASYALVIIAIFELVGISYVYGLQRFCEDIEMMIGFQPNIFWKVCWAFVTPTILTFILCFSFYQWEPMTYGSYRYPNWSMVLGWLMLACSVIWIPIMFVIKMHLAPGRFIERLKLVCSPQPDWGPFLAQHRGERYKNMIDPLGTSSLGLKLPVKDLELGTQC

hGlyT2^WT [1] = target: T2, hGlyT2^WT (Homo sapiens, UniProt Q9Y345); test: Sodium dependence of inhibition of glycine transport currents; format: cell-based; conditions: 300 μM glycine
T2 sequence (Q9Y345 1-797): T1 sequence (Q9Y345 1-797 W215F) with F215W

hGlyT2^WT [2] = target: T2, hGlyT2^WT; format: cell-based; conditions: glycine concentration-dependent currents with co-applied inhibitor
hGlyT2^WT [3] = target: T2, hGlyT2^WT; test: Reversibility; format: cell-based; conditions: washout, hGlyT2^WT
In short: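 Xenopus oocytes injected with 20 ng hGlyT2 WT cRNA and held 3–6 days at 18 °C. Glycine currents recorded by two-electrode voltage clamp at −60 mV. Test compound applied at a single concentration (10 μM maximum), then washed out. Recovery of 30 µM glycine-evoked currents followed to 30 min, normalised to pre-inhibitor current. n ≥ 5 from at least two frogs.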

CCI mice = test: Mechanical allodynia; format: in vivo, mouse; conditions: for Peak reduction of response rate to von Frey stimulus: 3 hours
In short: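 CCI mice tested 14 days after surgery. […] A single 0.4 g von Frey filament (about 15% response in naïve mice) applied to the left hind plantar surface until it bent. Response rate recorded after dosing.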

[4] = target: serotonin 2A (5-HT2A) receptor (Homo sapiens, UniProt P28223); test: 5-HT2A receptor antagonist IC50 determination; format: cell-based
adenosine receptors = test: Cerep panel off-target selectivity screen, adenosine receptors; format: binding; conditions: 1 × 10^-5 M
muscarinic receptors = test: Cerep panel off-target selectivity screen, muscarinic receptors; format: binding; conditions: 1 × 10^-5 M

Chain of serotonin 2A (5-HT2A) receptor (P28223 whole entry, species assumed): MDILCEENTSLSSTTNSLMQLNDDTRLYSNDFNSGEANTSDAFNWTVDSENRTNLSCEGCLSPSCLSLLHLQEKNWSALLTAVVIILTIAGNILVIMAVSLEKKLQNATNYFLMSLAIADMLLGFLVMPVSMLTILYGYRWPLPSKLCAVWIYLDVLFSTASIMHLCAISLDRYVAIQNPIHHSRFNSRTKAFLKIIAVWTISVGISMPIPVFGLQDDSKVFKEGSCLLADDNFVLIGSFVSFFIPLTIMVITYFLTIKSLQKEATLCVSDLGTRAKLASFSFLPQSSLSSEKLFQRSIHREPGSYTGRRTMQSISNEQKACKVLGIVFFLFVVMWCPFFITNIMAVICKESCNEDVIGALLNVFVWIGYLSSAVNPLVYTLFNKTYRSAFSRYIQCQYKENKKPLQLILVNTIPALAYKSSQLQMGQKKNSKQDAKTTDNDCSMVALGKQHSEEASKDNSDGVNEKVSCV

CN(C)C1(CNC(=O)c2ccc3c(c2)CCN3C(=O)c2ccccc2)CCOCC1 [RPI-GLYT2–82, 1-benzoyl-N-((4-(dimethylamino)tetrahydro-2H-pyran-4-yl)methyl)indoline-5-carboxamide]
IC50 (hGlyT2^W215F): > 10000 nM
IC50 (hGlyT2^WT [1]; IC50 at 20 mM Na+, 20 mM Na+, choline chloride substitute): 159 nM
IC50 (hGlyT2^WT [1]; IC50 at 100 mM Na+, 100 mM Na+): 279 nM
Mechanism of inhibition (hGlyT2^WT [2]): non-competitive inhibitor
Reversibility of inhibition (recovery of glycine-induced currents) (hGlyT2^WT [3]): recovered to pre-inhibition levels within five minutes
Peak reduction of response rate to von Frey stimulus (CCI mice; CCI mice, 50 mg/kg i.p.): 30%
Peak reduction of response rate to von Frey stimulus (CCI mice; CCI mice, 100 mg/kg i.p.): 42%
Time of maximum efficacy, mechanical allodynia (CCI mice; CCI mice, 50 and 100 mg/kg i.p.): between 90 minutes and 3 hours post-administration
Efficacy at alleviating mechanical allodynia compared to pregabalin (CCI mice; pregabalin 50 mg/kg): not as efficacious
IC50 [4]: 1900 nM
Activity at adenosine receptors (adenosine receptors): inactive
Activity at muscarinic receptors (muscarinic receptors): inactive

— paper PMC12667952 (bioRxiv, 2025)
